According to ChEMBL document CHEMBL1765045, “Fine-tuning the selectivity of aldosterone synthase inhibitors: structure-activity and structure-selectivity insights from studies of heteroaryl substituted 1,2,5,6-tetrahydropyrrolo[3,2,1-ij]quinolin-4-one derivatives” (J Med Chem, 2011):

How the values were obtained:
CYP2C9 [1] = target: T1, CYP2C9 (Homo sapiens, UniProt P11712); assay: Inhibition of human CYP2C9 expressed in baculovirus-infected insect microsomes at 10 uM; assay type: ADME, Microsome
T1 sequence (P11712 whole entry): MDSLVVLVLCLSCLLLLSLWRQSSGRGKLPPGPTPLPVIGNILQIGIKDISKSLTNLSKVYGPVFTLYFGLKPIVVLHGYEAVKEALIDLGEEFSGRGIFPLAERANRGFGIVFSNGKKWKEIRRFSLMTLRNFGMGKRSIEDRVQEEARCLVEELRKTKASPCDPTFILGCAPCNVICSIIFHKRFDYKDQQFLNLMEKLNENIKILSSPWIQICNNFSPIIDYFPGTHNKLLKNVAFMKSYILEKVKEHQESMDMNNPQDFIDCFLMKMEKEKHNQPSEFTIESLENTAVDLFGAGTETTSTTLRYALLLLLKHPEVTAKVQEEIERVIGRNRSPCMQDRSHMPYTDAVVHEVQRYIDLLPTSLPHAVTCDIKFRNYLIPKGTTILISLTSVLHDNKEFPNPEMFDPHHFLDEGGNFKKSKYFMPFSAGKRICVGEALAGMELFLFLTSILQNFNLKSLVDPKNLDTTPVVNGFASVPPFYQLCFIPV
How it was run: (§1)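 Recombinant human CYP1A2, 2B6, 2C9, 2C19, 2D6 or 3A4 in baculovirus-infected insect microsomes (Supersomes), run per manufacturer's protocol. Inhibitor at 1 and 10 μM; percent inhibition is the mean of two experiments.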

CYP2B6 [2] = target: T2, CYP2B6 (Homo sapiens, UniProt P20813); assay: Inhibition of human CYP2B6 expressed in baculovirus-infected insect microsomes at 1 uM; assay type: ADME, Microsome; how it was run: as §1
T2 sequence (P20813 whole entry): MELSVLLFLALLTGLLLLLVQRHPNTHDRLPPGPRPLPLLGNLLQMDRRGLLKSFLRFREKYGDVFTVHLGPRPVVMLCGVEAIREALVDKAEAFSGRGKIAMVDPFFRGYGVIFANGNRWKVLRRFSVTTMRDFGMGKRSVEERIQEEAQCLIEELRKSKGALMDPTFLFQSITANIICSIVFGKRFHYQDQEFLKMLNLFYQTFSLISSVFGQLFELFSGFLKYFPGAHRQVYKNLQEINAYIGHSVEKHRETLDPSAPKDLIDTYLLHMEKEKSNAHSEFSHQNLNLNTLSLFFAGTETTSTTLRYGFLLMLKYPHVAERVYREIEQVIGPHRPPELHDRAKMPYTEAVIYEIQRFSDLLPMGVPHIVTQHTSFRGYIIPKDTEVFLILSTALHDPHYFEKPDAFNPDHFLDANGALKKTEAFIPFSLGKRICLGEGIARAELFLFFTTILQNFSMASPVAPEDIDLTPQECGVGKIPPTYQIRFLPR

CYP3A4 = CYP3A4 (Homo sapiens, UniProt P08684); assay: Inhibition of human CYP3A4 expressed in baculovirus-infected insect microsomes at 1 uM; assay type: ADME, Microsome; how it was run: as §1
Chain of CYP3A4 (P08684 whole entry): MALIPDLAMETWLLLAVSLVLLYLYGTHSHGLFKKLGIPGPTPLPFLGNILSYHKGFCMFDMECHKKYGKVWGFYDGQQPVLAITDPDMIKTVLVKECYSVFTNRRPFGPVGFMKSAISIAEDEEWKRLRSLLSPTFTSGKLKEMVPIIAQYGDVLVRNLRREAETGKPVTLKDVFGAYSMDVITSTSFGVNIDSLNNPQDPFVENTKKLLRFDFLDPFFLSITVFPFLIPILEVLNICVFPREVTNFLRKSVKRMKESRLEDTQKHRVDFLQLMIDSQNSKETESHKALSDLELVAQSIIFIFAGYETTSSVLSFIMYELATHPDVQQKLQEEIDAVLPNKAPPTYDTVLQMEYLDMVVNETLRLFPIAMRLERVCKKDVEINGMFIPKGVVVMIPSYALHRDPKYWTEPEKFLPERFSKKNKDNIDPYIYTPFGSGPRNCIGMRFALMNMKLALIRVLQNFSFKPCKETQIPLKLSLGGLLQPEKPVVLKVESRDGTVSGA

CYP1A2 = target: T3, CYP1A2 (Homo sapiens, UniProt P05177); assay: Inhibition of human CYP1A2 expressed in baculovirus-infected insect microsomes at 10 uM; assay type: ADME, Microsome; how it was run: as §1
T3 sequence (P05177 whole entry): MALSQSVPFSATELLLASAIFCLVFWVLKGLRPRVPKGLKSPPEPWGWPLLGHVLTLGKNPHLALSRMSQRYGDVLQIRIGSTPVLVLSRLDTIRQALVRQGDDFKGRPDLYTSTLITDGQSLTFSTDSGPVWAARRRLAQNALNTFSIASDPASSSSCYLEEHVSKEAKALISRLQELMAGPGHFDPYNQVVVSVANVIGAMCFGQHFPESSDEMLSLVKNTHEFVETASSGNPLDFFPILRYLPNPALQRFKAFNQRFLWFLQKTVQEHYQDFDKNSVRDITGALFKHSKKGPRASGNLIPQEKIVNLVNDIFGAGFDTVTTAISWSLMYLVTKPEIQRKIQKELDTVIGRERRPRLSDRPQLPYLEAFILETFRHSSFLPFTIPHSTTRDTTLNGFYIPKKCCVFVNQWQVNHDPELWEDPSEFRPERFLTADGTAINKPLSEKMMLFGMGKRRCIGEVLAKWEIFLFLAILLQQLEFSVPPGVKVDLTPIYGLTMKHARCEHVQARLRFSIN

CYP2C9 [3] = target: T1, CYP2C9; assay: Inhibition of human CYP2C9 expressed in baculovirus-infected insect microsomes at 1 uM; assay type: ADME, Microsome; how it was run: as §1
[4] = target: T4, Cytochrome P450 11B2, mitochondrial (Homo sapiens, UniProt P19099); assay: Inhibition of human CYP11B2 expressed in hamster V79 MZh cells assessed as conversion of [4-14C]-11-deoxycorticosterone substrate at 500 nM by HPTLC assay; assay type: cell-based; conditions: V79MZh
T4 sequence (P19099 whole entry): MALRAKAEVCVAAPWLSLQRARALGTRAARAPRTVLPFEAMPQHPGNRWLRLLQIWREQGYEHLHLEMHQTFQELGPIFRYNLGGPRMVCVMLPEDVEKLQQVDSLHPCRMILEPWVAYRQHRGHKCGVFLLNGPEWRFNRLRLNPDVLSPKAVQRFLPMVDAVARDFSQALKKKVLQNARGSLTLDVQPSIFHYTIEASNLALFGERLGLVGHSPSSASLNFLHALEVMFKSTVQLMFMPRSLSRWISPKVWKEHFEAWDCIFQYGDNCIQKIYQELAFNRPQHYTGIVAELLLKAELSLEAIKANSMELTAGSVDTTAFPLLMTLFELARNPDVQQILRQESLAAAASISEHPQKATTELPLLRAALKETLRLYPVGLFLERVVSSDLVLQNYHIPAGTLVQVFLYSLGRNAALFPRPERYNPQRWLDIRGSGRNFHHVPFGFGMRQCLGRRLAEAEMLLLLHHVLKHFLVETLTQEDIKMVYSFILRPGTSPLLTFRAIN
How it was run: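 V79 MZh cells expressing human CYP11B2 given [4-14C]-11-deoxycorticosterone, 100 nM, with inhibitor at a single 500 nM concentration. Ethyl acetate extraction, then HPTLC/phosphoimager readout of conversion. Percent inhibition is the mean of at least three experiments.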

CYP17 = target: T5, CYP17 (Homo sapiens, UniProt P05093); assay: Inhibition of human CYP17 expressed in Escherichia coli using progesterone substrate at 2 uM; conditions: recombinant human CYP17 expressed in Escherichia coli, probe progesterone
T5 sequence (P05093 whole entry): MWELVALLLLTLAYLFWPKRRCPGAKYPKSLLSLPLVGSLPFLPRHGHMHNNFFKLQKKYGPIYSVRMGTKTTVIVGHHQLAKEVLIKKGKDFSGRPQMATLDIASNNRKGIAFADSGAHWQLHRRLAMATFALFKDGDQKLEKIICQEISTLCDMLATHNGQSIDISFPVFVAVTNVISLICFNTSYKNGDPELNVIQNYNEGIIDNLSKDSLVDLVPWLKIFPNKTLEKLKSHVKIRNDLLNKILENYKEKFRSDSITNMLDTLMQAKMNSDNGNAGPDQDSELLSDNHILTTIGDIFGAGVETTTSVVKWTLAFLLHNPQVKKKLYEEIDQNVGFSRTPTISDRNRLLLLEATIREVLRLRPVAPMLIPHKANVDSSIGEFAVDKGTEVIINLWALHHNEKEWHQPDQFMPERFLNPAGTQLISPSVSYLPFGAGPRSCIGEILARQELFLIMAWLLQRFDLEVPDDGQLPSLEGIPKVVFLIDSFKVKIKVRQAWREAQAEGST
How it was run: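 50000g sediment of E. coli homogenate recombinantly expressing human CYP17. Progesterone substrate at 25 μM, inhibitor tested at 2 μM.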

CYP2C19 [5] = target: T6, CYP2C19 (Homo sapiens, UniProt P33261); assay: Inhibition of human CYP2C19 expressed in baculovirus-infected insect microsomes at 10 uM; assay type: ADME, Microsome; how it was run: as §1
T6 sequence (P33261 whole entry): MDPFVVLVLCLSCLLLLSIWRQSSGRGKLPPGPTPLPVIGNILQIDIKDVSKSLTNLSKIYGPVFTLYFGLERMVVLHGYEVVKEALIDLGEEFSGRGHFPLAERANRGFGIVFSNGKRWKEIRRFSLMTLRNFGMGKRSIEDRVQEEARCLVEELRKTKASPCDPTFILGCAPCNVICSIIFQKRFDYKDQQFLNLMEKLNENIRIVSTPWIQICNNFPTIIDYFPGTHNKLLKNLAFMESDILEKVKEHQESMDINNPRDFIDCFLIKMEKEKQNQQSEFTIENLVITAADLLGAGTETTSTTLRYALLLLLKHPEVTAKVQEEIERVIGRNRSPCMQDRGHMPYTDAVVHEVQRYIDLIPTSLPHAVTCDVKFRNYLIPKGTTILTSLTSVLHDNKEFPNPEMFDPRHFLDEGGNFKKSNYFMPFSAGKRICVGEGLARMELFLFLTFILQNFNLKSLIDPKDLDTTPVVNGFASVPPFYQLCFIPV

CYP2B6 [6] = target: T2, CYP2B6; assay: Inhibition of human CYP2B6 expressed in baculovirus-infected insect microsomes at 10 uM; assay type: ADME, Microsome; how it was run: as §1
[7] = target: T4, Cytochrome P450 11B2, mitochondrial; assay: Inhibition of human CYP11B2 expressed in hamster V79 MZh cells assessed as conversion of [4-14C]-11-deoxycorticosterone substrate by HPTLC assay; assay type: cell-based
How it was run: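 Hamster V79 MZh fibroblasts expressing human CYP11B2 incubated with [4-14C]-11-deoxycorticosterone (100 nM) and inhibitor at ≥3 concentrations; reaction stopped with ethyl acetate, steroids extracted after shaking and centrifugation (10000g, 2 min). Substrate conversion read by HPTLC with phosphoimaging.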

CYP2C19 [8] = target: T6, CYP2C19; assay: Inhibition of human CYP2C19 expressed in baculovirus-infected insect microsomes at 1 uM; assay type: ADME, Microsome; how it was run: as §1

| inhibition at 10 µM (CYP2C9 [1]) | inhibition at 1 µM (CYP2B6 [2]) | inhibition at 1 µM (CYP3A4) | inhibition at 10 µM (CYP1A2) | inhibition at 1 µM (CYP2C9 [3]) | inhibition at 0.5 µM [4] | inhibition at 2 µM (CYP17) | inhibition at 10 µM (CYP2C19 [5]) | inhibition at 10 µM (CYP2B6 [6]) | IC50 [7] | inhibition at 1 µM (CYP2C19 [8]) | Compound |
| --- | --- | --- | --- | --- | --- | --- | --- | --- | --- | --- | --- |
| 79% | < 5% | 37% | 38% | 39% | 97% | 7% | 21% | 13% | 1.4 nM |  | O=C1CCc2cc(-c3cncc(-c4cccc(F)c4)c3)cc3c2N1CC3 |
| 41% | < 5% | < 5% | 43% | 6% | 90% | 6% | < 5% | < 5% | 1.1 nM | < 5% | O=C1CCc2cc(-c3cccnc3)cc3c2N1CC3 |
| 40% | 27% | 6% | 83% | 19% | 95% | 6% | 44% | 36% | 2.4 nM | 8% | O=C1CCc2cc(-c3cccnc3)cc3c2N1CCC3 |
| 42% | < 5% | 14% | 72% | 23% | 98% | < 5% | 30% | 8% | 0.6 nM | 7% | COc1cncc(-c2cc3c4c(c2)CCN4C(=O)CC3)c1 |
